A selection: hits, their analogues and other compounds. The true share with any hit is near 2.2%.
IMP-1 inhibitor – inhibitors of Pseudomonas aeruginosa IMP-1 metallo-beta-lactamase; purified IMP-1, nitrocefin hydrolysis, epi-absorbance fluorescence; inhibition, % at 5.6 µM; 290,000 compounds, 0.45% hits;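 active = inhibition above the mean plus 3 SD of all compounds in the same screening run, cut at about 4.5% in these data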
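System: purified IMP-1; amount: IMP-1 0.2 nM before substrate addition; compound: single dose, 5.6 µM; times: 25 °C, 15 min preincubation, 25 min reaction; signal: Epi-absorbance via hydrolysed-nitrocefin quenching of white-plate fluorescence, 480/530 nm, EDTA stop; benchmarks: DMSO with and without IMP-1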
PvdQ inh – P. aeruginosa PvdQ acylase inhibition; purified PvdQ acylase, fluorescence plate reader; 340,000 compounds, 0.063% hits; inhibition, % at 10 µM; in the data active = inhibition above about 30%, passing the limit was not always enough
PHOSPHO1 inh – PHOSPHO1 (human) inhibition; 290,000 compounds, 1.1% hits; inhibition, % at 13.3 µM; recombinant PHOSPHO1, absorbance phosphatase assay; Q8TCT1; in the data active = inhibition above about 60%
Target sequence (Q8TCT1 whole entry, looked up): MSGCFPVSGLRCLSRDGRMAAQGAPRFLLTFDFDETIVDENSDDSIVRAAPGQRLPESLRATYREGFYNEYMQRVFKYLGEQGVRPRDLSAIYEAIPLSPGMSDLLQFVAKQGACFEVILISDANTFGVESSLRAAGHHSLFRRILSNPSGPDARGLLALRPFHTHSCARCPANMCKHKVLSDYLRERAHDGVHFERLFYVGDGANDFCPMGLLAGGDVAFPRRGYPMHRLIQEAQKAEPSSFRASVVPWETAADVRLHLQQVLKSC
VIM-2 inhibitor – blocks Pseudomonas aeruginosa VIM-2 metallo-beta-lactamase | purified VIM-2, nitrocefin hydrolysis, epi-absorbance fluorescence | inhibition, % at 5.6 µM | 290,000 compounds, 0.89% hits | AID 1527;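 active = inhibition above the mean of all tested compounds plus 3 SD, cutoff set per screening run, cut at about 7.5% in these data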;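 note: red hydrolysis product quenches plate fluorescence so inhibitors raise well fluorescence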
Yeast superoxide – yeast age-related superoxide inhibition as caloric restriction mimetic | superoxide response (% of plate mean), % at 10 µM | 330,000 compounds, 0.18% hits | AID 2690 | S. cerevisiae aged cells, superoxide DHE fluorescence; stronger effect = lower value;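 active = superoxide response under a set limit, about three screen SD below normal, cut at about 65% in these data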;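 note: yeast aged for seven days with compound at 30 °C before DHE staining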
Numbers stand for hits; n = inactive; x = no result given.

SMILES | IMP-1 inhibitor | PvdQ inh | PHOSPHO1 inh | VIM-2 inhibitor | Yeast superoxide
CCC1=CC(c2ccccc2)n2ncnc2N1 (stereo not drawn) | x | n | x | x | n
c1c2c(cc3sc(N4CCOCC4)nc13)OCO2 | n | n | 93 | n | n
Cc1nnc(SCC(=O)Nc2ccc(N3CCOCC3)cc2)n1-c1ccccc1 | n | n | 64 | n | n
CC(C)Sc1nnc(NC(=O)c2ccc3c(c2)OCO3)s1 | n | n | n | n | n
Cc1c(OCc2ccc(C(=O)O)o2)ccc2c3c(c(=O)oc12)CCC3 | n | n | n | n | n
CC1=CC(C)C(C(=O)O)C(C(=O)Nc2cccnc2)C1 (stereo not drawn) | n | n | n | n | n
COc1ccc2nc3cc(Cl)ccc3c(Nc3cc(C(C)C)c(O)cc3C)c2c1 | n | n | n | n | n
Nc1c(/C=C2/C=CC(=O)C(O)=C2)c(=O)nc2sc(CC(=O)N3CCOCC3)nn12 | x | n | x | x | x
Cc1ccccc1-n1c(-c2ccncc2)n[nH]c1=S | x | n | n | x | n
CCOc1ccccc1CN1CCNC(=O)C1CC(=O)NC1CCCCCCC1 (stereo not drawn) | n | n | n | n | n
COc1ccc(S(=O)(=O)N2CCN(C(=O)c3ccc4ccccc4n3)CC2)cc1 | x | n | x | x | n
CC(=O)c1c(C)n(-c2cccc(Cl)c2)c2ccc(O)cc12 | n | n | n | n | n
Cc1cccc(CC2CC(=O)N(c3nc4ccccc4s3)C2=O)c1 (stereo not drawn) | 8.6 | n | n | n | n
Cc1ccc2nc3c(cc(C(=O)NCCc4ccccc4)c(=N)n3CCCN3CCOCC3)c(=O)n2c1 | n | n | n | 9.6 | n
CN(CC(=O)Nc1ccccc1Br)C(=O)Cn1[nH]c(=O)c2ccccc2c1=O | x | n | x | x | n
Cn1nc(-c2ccc(C(=O)N3CCN(Cc4ccccc4)CC3)cc2)c2ccccc2c1=O | n | n | n | 10.9 | n
Cc1cccc(Nc2nc(N)c([N+](=O)[O-])c(NCc3ccccc3)n2)c1 | n | n | n | n | n
CN(c1cccc(NC(=O)COc2ccc(Cl)cc2Cl)c1)S(C)(=O)=O | n | n | n | n | n
CCCc1cc(=O)oc2cc(OCC(=O)NCC(O)c3ccccc3)ccc12 (stereo not drawn) | 42.2 | n | n | n | n
Cc1cccc(Nc2nnc(SCC(=O)NCc3cccs3)s2)c1 | n | n | n | n | n
Nc1nc(CSc2nc3ccccc3[nH]2)cs1 | n | n | 97 | n | n
NC(=O)CCn1c(C(=O)c2cc(Cl)c(N)c(Cl)c2)c2ccccc2[n+]1[O-] | n | n | n | 7.8 | n
Cc1cc(=O)oc2c(C)c(OCC(=O)NCCCN3CCCC3=O)ccc12 | n | n | n | n | n
CC(C)(c1ccccc1)c1ccc(OCCN2CCOCC2)cc1 | 4.9 | n | n | n | n
O=C1/C(=C/c2ccc(Cl)cc2)NC(=S)N1Cc1cccnc1 | n | n | n | n | n
SMILES | IMP-1 inhibitor | PvdQ inh | PHOSPHO1 inh | VIM-2 inhibitor | Yeast superoxide
CCC(=O)Nc1cc(=O)[nH]c2nc(-c3ccc(Cl)cc3)nn12 | n | n | n | n | n
CC(=O)Nc1ccc(S(=O)(=O)N(C)c2ccc(OCC(=O)NCCc3ccccc3F)cc2)cc1 | x | n | x | x | x
CCOC(=O)C(=CNNc1cccc(Cl)c1)C(=O)OCC | n | n | 74 | n | n
Cc1cc(-n2c(C)cc(C(=O)CSc3ccccn3)c2C)no1 | x | n | x | x | n
CC(C)(C)c1ccc(/C([O-])=C(/C(=S)NCc2ccco2)[n+]2ccccc2)cc1 | n | x | 83.5 | n | n
COc1ccc(CCn2c(=N)c(C(=O)NCCN3CCOCC3)cc3c(=O)n4ccccc4nc32)cc1OC | n | n | n | 8.2 | n
CC(=O)Nc1ccc(S(=O)(=O)NCC(=O)Nc2ccc3c(c2)OCO3)cc1 | x | n | x | x | n
CCOC(=O)c1sc(NC(=O)C2CCCO2)c(C(=O)OCC)c1C (stereo not drawn) | x | x | n | x | x
CC(=O)c1ccc(NC(=O)c2ccc3nc(-c4ccco4)c(-c4ccco4)nc3c2)cc1 | n | n | 97.9 | n | n
CN(CC(=O)Nc1ccc(F)c(F)c1F)C(=O)CCCSc1nc2ccccc2[nH]1 | x | n | x | x | n
CCCNC(=O)c1onc(CSc2ccc(Cl)cc2)c1C(=O)NC(C)C | x | n | x | x | n
Cc1ccc(CNC(=O)c2ccc(CN3CCOCC3)cc2)cc1 | n | n | 84 | n | n
CCOC(=O)CC1C(=O)NCCN1Cc1cccs1 (stereo not drawn) | n | n | 64.3 | n | n
O=C(CC1CCCC1)N1CCN(S(=O)(=O)c2ccc(F)cc2)CC1 | x | n | x | x | n
Cc1cccc2c(=O)cc(C)n(Cc3ccccc3)c12 | n | 35.2 | n | n | n
CC1CC(C)(C)CC2(C1)NC(=S)N(c1ccccc1)N2 (stereo not drawn) | n | n | 97.9 | n | n
Cc1ccc[n+](/C(C(=S)NCc2ccco2)=C(/[O-])c2ccccc2Cl)c1 | 5.6 | n | 96.6 | n | n
Cc1cccc(S(=O)(=O)C(C#N)c2nc3ccccc3nc2N2CCOCC2)c1 (stereo not drawn) | n | n | 78.4 | n | n
COc1ccc(N/C=C/c2nc(SC)nnc2C)cc1 | n | n | n | 7.8 | n
CSCC[C@H](NC(=O)OC(C)(C)C)c1nnc(SCc2ccc(F)cc2)o1 | n | n | n | n | n
COc1ccccc1-n1c(-c2ccc(NS(C)(=O)=O)cc2)n[nH]c1=S | n | n | 87.9 | n | n
O=C(CCC1CCCN(C(=O)c2ccc3[nH]ccc3c2)C1)N1CCN(c2ccccn2)CC1 (stereo not drawn) | n | n | 64 | n | n
O=c1[nH]c(=O)n(Cc2ccccc2)c2c1CCC2 | 5.0 | n | n | n | n
C=CCNc1sc(C(=O)c2ccccc2)c(N)c1-c1nc2ccccc2s1 | n | n | 97.5 | n | n
CN(C)c1oc(/C=C/c2cccs2)nc1S(=O)(=O)c1ccccc1 | n | n | n | n | n
SMILES | IMP-1 inhibitor | PvdQ inh | PHOSPHO1 inh | VIM-2 inhibitor | Yeast superoxide
CCOC(=O)c1c(NC(=O)C2CCCO2)sc(C(=O)OC(C)(C)C)c1C (stereo not drawn) | n | n | 83 | n | n
COc1ccc(C2C(C(C)=O)=C(C)N=c3s/c(=C\c4cc(C)n(C)c4C)c(=O)n32)c(OC)c1 (stereo not drawn) | n | n | 71.1 | n | n
CCCC(C)c1oc(=O)cc(O)c1C (stereo not drawn) | x | n | x | x | n
Oc1ccc2ccccc2c1/C=N/c1nc2c(s1)CCCC2 | n | n | 76 | n | n
CCOC(=O)c1ccc2c(c1)n(CCO)c(C)[n+]2CC | n | n | 90 | n | n
COc1ccccc1-c1cc(-c2ccccc2)nc(SCC(=O)O)c1C#N | n | n | n | n | n
CCOC(=O)c1ccc2ncc(C(=O)OCC)c(Nc3ccc(N4CCOCC4)cc3)c2c1 | n | n | n | n | n
Cc1ccnc2nc(C(=O)OCC(=O)Nc3ccc4c(c3)OC(F)(F)O4)nn12 | 4.7 | n | n | n | n
Cc1c(C)c2ccc(OCC(=O)NC3CCN(Cc4ccccc4)CC3)cc2oc1=O | n | n | n | 12.0 | n
CCc1ccc(C(C)(O)C(CN2CCOCC2)c2ccccc2)cc1 (stereo not drawn) | n | n | n | n | n
COc1ccc(C(=O)N/N=C\c2coc3ccc(C)cc3c2=O)cc1 | 8.7 | n | n | n | n
COC(=O)CSc1cc([N+](=O)[O-])cc2c1c(C1OCCO1)nn2-c1ccccc1 | n | n | n | n | n
